In ChEMBL document CHEMBL1250476, “Synthesis and antifungal evaluation of novel triazole derivatives as inhibitors of cytochrome P450 14alpha-demethylase” (2010) one finds MIC data, which are given here for twelve compounds.

In brackets after ≈: the same amount, converted by molar mass. Some results are limits rather than exact numbers.

Common to all, as to assay type: functional
Assay [1] deals with Candida albicans. Description: Antifungal activity against Candida albicans SC5314 after 24 hrs by micro-broth dilution method. As to conditions: SC5314, 24 h. In short, it runs like this: (§1)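 Broth microdilution per NCCLS on Candida albicans. Compounds were dissolved in DMSO, serially diluted in growth medium, inoculated and incubated at 35 °C. Growth was read at 24 h, and MIC80 was taken as the first well with about 80% growth reduction relative to the drug-free control. Values are the mean of three replicates.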

For assay [2], the system named is Candida albicans. Description: Antifungal activity against Candida albicans Y0109 after 24 hrs by micro-broth dilution method. Conditions: Y0109, 24 h. In short, it runs like this: as §1
Another assay concerns Cryptococcus neoformans. Description: Antifungal activity against Cryptococcus neoformans after 72 hrs by micro-broth dilution method. In short, it runs like this:
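Cryptococcus neoformans tested by NCCLS micro-broth dilution. Compounds were dissolved in DMSO, serially diluted in medium, inoculated and incubated at 35 °C. MIC80 was read at 72 h as the first well showing approximately 80% growth reduction compared with the drug-free well. Values are the mean of three replicate tests.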
On the technique in general: Dilution methods test growth across graded concentrations, often in twofold steps.

Another assay deals with Candida parapsilosis. Description: Antifungal activity against Candida parapsilosis by micro-broth dilution method. Conditions: Lodderomyces parapsilosis. Put shortly:
(§2)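 MIC80 by broth microdilution in 96-well format following NCCLS. Compounds were dissolved in DMSO, serially diluted in growth medium, inoculated and incubated at 35 °C. The endpoint was the first well with about 80% growth reduction versus the drug-free well. Values are means of three replicate tests.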

The next assay deals with Candida tropicalis. Briefly: Antifungal activity against Candida tropicalis by micro-broth dilution method. Put shortly:
as §2

The next assay has as its system Trichophyton rubrum. Briefly: Antifungal activity against Trichophyton rubrum by micro-broth dilution method. In short, it runs like this:
as §2

Another assay has as its system Kluyveromyces marxianus. Briefly: Antifungal activity against Candida kefyr by micro-broth dilution method. Put shortly:
as §2

Another assay concerns Aspergillus fumigatus. Briefly: Antifungal activity against Aspergillus fumigatus by micro-broth dilution method. In short, it runs like this:
as §2

As for `OC(CN(Cc1cn(Cc2ccccc2F)nn1)C1CC1)(Cn1cncn1)c1ccc(F)cc1F` (stereo unspecified), the MIC – broadly, the least concentration at which growth counts as inhibited – is 0.5 µg/mL (≈ 1.03 µM) against Candida albicans [1]; 0.0625 µg/mL (≈ 0.129 µM) in the assay on Candida albicans [2]; 8 µg/mL (≈ 16.5 µM) with Cryptococcus neoformans; 1 µg/mL (≈ 2.07 µM) in the assay with Candida parapsilosis; 0.5 µg/mL (≈ 1.03 µM) in the assay on Candida tropicalis; 0.25 µg/mL (≈ 0.517 µM) with Trichophyton rubrum. In addition, the MIC was 0.0156 µg/mL (≈ 0.0323 µM) against Kluyveromyces marxianus and more than 64 µg/mL against Aspergillus fumigatus.
For `OC(CN(Cc1cn(Cc2cccc(F)c2)nn1)C1CC1)(Cn1cncn1)c1ccc(F)cc1F` (stereo unspecified), the MIC in the assay on Candida albicans [1] was less than 0.125 µg/mL; with Candida albicans [2], 0.0625 µg/mL (≈ 0.129 µM); in the assay on Cryptococcus neoformans, more than 64 µg/mL; against Candida parapsilosis, less than 0.125 µg/mL; against Candida tropicalis, less than 0.125 µg/mL; with Trichophyton rubrum, less than 0.125 µg/mL. Further, the MIC against Kluyveromyces marxianus amounted to 0.0156 µg/mL (≈ 0.0323 µM); against Aspergillus fumigatus, 64 µg/mL (≈ 132 µM).
As for `CC(C)N(Cc1cn(Cc2ccccc2F)nn1)CC(O)(Cn1cncn1)c1ccc(F)cc1F` (stereo unspecified), the MIC was less than 0.125 µg/mL against Candida albicans [1]; 0.0156 µg/mL (≈ 0.0321 µM) against Candida albicans [2]; 2 µg/mL (≈ 4.12 µM) against Cryptococcus neoformans; 0.25 µg/mL (≈ 0.515 µM) with Candida parapsilosis; less than 0.125 µg/mL in the assay on Candida tropicalis; less than 0.125 µg/mL against Trichophyton rubrum. Also, the MIC against Kluyveromyces marxianus was 0.0625 µg/mL (≈ 0.129 µM); against Aspergillus fumigatus, more than 64 µg/mL.
`CC(C)N(Cc1cn(Cc2cccc(F)c2)nn1)CC(O)(Cn1cncn1)c1ccc(F)cc1F` (stereo unspecified): the MIC against Candida albicans [1] is less than 0.125 µg/mL; against Candida albicans [2], 0.0156 µg/mL (≈ 0.0321 µM); against Cryptococcus neoformans it was 4 µg/mL (≈ 8.24 µM); against Candida parapsilosis it was 0.25 µg/mL (≈ 0.515 µM); against Candida tropicalis, less than 0.125 µg/mL; in the assay with Trichophyton rubrum, less than 0.125 µg/mL. The figures for the MIC in the assay with Kluyveromyces marxianus and with Aspergillus fumigatus were 0.0625 µg/mL (≈ 0.129 µM) and more than 64 µg/mL, respectively.
As for `CC(C)N(Cc1cn(Cc2ccc(F)cc2)nn1)CC(O)(Cn1cncn1)c1ccc(F)cc1F` (stereo unspecified), the MIC in the assay with Candida albicans [1] was determined as 0.25 µg/mL (≈ 0.515 µM); in the assay on Candida albicans [2], 0.25 µg/mL (≈ 0.515 µM); against Cryptococcus neoformans, 8 µg/mL (≈ 16.5 µM); against Candida parapsilosis, 4 µg/mL (≈ 8.24 µM); in the assay with Candida tropicalis, 1 µg/mL (≈ 2.06 µM); against Trichophyton rubrum, 2 µg/mL (≈ 4.12 µM). The MIC was 0.25 µg/mL (≈ 0.515 µM) in the assay on Kluyveromyces marxianus and more than 64 µg/mL against Aspergillus fumigatus.
As to `CC(C)N(Cc1cn(Cc2ccccc2Cl)nn1)CC(O)(Cn1cncn1)c1ccc(F)cc1F` (stereo unspecified), the MIC with Candida albicans [1] was less than 0.125 µg/mL; in the assay with Candida albicans [2], 0.0039 µg/mL (≈ 0.00777 µM); against Cryptococcus neoformans it was 16 µg/mL (≈ 31.9 µM); against Candida parapsilosis it was 2 µg/mL (≈ 3.98 µM); against Candida tropicalis, 1 µg/mL (≈ 1.99 µM); with Trichophyton rubrum, less than 0.125 µg/mL. Also, the MIC in the assay on Kluyveromyces marxianus is 0.25 µg/mL (≈ 0.498 µM); in the assay with Aspergillus fumigatus it was more than 64 µg/mL.
For `CC(C)N(Cc1cn(Cc2cccc(Cl)c2)nn1)CC(O)(Cn1cncn1)c1ccc(F)cc1F` (stereo unspecified), the MIC in the assay with Candida albicans [1] was less than 0.125 µg/mL; in the assay with Candida albicans [2] it was 0.0156 µg/mL (≈ 0.0311 µM); in the assay with Cryptococcus neoformans, 32 µg/mL (≈ 63.7 µM); with Candida parapsilosis it was 4 µg/mL (≈ 7.97 µM); against Candida tropicalis it was 2 µg/mL (≈ 3.98 µM); in the assay on Trichophyton rubrum, 2 µg/mL (≈ 3.98 µM). Besides, the figures for the MIC in the assay on Kluyveromyces marxianus and in the assay on Aspergillus fumigatus were 0.25 µg/mL (≈ 0.498 µM) and more than 64 µg/mL, respectively.
For the compound `CC(C)N(Cc1cn(Cc2ccc(Cl)cc2)nn1)CC(O)(Cn1cncn1)c1ccc(F)cc1F` (stereo unspecified), the MIC with Candida albicans [1] was less than 0.125 µg/mL; in the assay with Candida albicans [2] it was 0.0625 µg/mL (≈ 0.125 µM); with Cryptococcus neoformans it was 4 µg/mL (≈ 7.97 µM); against Candida parapsilosis, 2 µg/mL (≈ 3.98 µM); in the assay with Candida tropicalis, 0.5 µg/mL (≈ 0.996 µM); with Trichophyton rubrum, 0.5 µg/mL (≈ 0.996 µM). Further, the figures for the MIC with Kluyveromyces marxianus and against Aspergillus fumigatus were 0.25 µg/mL (≈ 0.498 µM) and more than 64 µg/mL, respectively.
With `CC(C)N(Cc1cn(Cc2ccccc2Br)nn1)CC(O)(Cn1cncn1)c1ccc(F)cc1F` (stereo unspecified), the MIC in the assay on Candida albicans [1] was less than 0.125 µg/mL; in the assay on Candida albicans [2], 0.0156 µg/mL (≈ 0.0285 µM); against Cryptococcus neoformans, 1 µg/mL (≈ 1.83 µM); against Candida parapsilosis it was less than 0.125 µg/mL; in the assay on Candida tropicalis, less than 0.125 µg/mL; in the assay on Trichophyton rubrum, less than 0.125 µg/mL. Besides, the MIC came out at 0.0156 µg/mL (≈ 0.0285 µM) in the assay on Kluyveromyces marxianus and 16 µg/mL (≈ 29.3 µM) in the assay on Aspergillus fumigatus.
For the compound `CC(C)N(Cc1cn(Cc2cccc(Br)c2)nn1)CC(O)(Cn1cncn1)c1ccc(F)cc1F` (stereo unspecified), the minimum inhibitory concentration (MIC) against Candida albicans [1] worked out at 0.25 µg/mL (≈ 0.458 µM); with Candida albicans [2], 1 µg/mL (≈ 1.83 µM); with Cryptococcus neoformans it was 1 µg/mL (≈ 1.83 µM); with Candida parapsilosis, 0.0156 µg/mL (≈ 0.0285 µM); with Candida tropicalis it was 0.25 µg/mL (≈ 0.458 µM); against Trichophyton rubrum it was 0.0625 µg/mL (≈ 0.114 µM). Besides, the MIC is 0.0039 µg/mL (≈ 0.00714 µM) in the assay with Kluyveromyces marxianus and more than 64 µg/mL against Aspergillus fumigatus.
Turning to `CC(C)N(Cc1cn(Cc2ccc(Br)cc2)nn1)CC(O)(Cn1cncn1)c1ccc(F)cc1F` (stereo unspecified), the MIC with Candida albicans [1] is less than 0.125 µg/mL; against Candida albicans [2] it was 0.0625 µg/mL (≈ 0.114 µM); against Cryptococcus neoformans, 8 µg/mL (≈ 14.6 µM); with Candida parapsilosis, 4 µg/mL (≈ 7.32 µM); in the assay with Candida tropicalis it was 1 µg/mL (≈ 1.83 µM); against Trichophyton rubrum it was 1 µg/mL (≈ 1.83 µM). The figures for the MIC in the assay with Kluyveromyces marxianus and in the assay with Aspergillus fumigatus were 0.25 µg/mL (≈ 0.458 µM) and more than 64 µg/mL, respectively.
Turning to `Cc1ccc(Cn2cc(CN(CC(O)(Cn3cncn3)c3ccc(F)cc3F)C(C)C)nn2)cc1` (stereo unspecified), the MIC in the assay on Candida albicans [1] worked out at 1 µg/mL (≈ 2.08 µM); against Candida albicans [2] it was 0.0625 µg/mL (≈ 0.13 µM); in the assay on Cryptococcus neoformans it was 8 µg/mL (≈ 16.6 µM); against Candida parapsilosis, 2 µg/mL (≈ 4.15 µM); against Candida tropicalis, 0.25 µg/mL (≈ 0.519 µM); with Trichophyton rubrum, 0.25 µg/mL (≈ 0.519 µM). In addition, the MIC in the assay on Kluyveromyces marxianus is 1 µg/mL (≈ 2.08 µM); in the assay on Aspergillus fumigatus it was more than 64 µg/mL.
